From ChEMBL document CHEMBL1165916, “Interactions of 1-methyl-3-phenylpyrrolidine and 3-methyl-1-phenyl-3-azabicyclo[3.1.0]hexane with monoamine oxidase B” (Bioorg Med Chem, 2010) come the findings set out here.

By Vmax is commonly meant the rate approached at saturating substrate. Broadly, the Km is the concentration of substrate that gives half-maximal velocity.

Calls of active or inactive are those of the source. The calls are words filed in the database; no cut-off is given here.

The species entered for data set [1] is Papio hamadryas. The data set is described as follows: Activity at baboon liver mitochondrial MAO-B assessed as initial rate of H2O2 production after 15 mins assessed per mg of mitochondrial protein. The method in brief: (§1)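 Incubation time was set within the linear range for each substrate. Stopped with (R)-deprenyl on ice; peroxidase-coupled spectrophotometric read-out. Rates in nmol/min-mg protein, fitted to Michaelis–Menten. Triplicate or duplicate.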

Data set [2] is filed under the species Papio hamadryas. Kind of data set: Activity at baboon liver mitochondrial MAO-B assessed as initial rate of H2O2 production after 8 mins assessed per mg of mitochondrial protein. The method, boiled down:
(§2)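 Baboon liver mitochondria stored at −70 °C and diluted with phosphate buffer containing 50% glycerol. MAO-B at 0.15 mg protein/mL in 100 mM sodium phosphate, pH 7.4, 37 °C, with eight substrate concentrations spanning two orders of magnitude. Incubation lasted 6 or 8 min (linear period). Stopped with (R)-deprenyl on ice, then centrifuged. H2O2 measured by peroxidase-coupled spectrophotometry against an 11–88 µM calibration. Duplicates; Michaelis–Menten fit gave Km, Vmax (nmol/min-mg), Vmax/Km.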

The species entered for data set [3] is Papio hamadryas. The data set is described as follows: Ratio of Vmax to Km for baboon liver mitochondrial MAO-B assessed per mg of protein after 8 mins. The method, boiled down:
as §2

The species entered for data set [4] is Papio hamadryas. Kind of data set: Activity at baboon liver mitochondrial MAO-B assessed as H2O2 production at 500 uM after 6 to 15 mins pretreated with (R)-deprenyl. The method, boiled down:
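Mitochondria (0.3 mg protein/mL) were preincubated with (R)-deprenyl at 37 °C in 100 mM sodium phosphate, pH 7.4. They were then added to 500 µM substrate to give 0.15 mg protein/mL, with chromogenic solution, at 37 °C. Reactions were stopped with (R)-deprenyl, and H2O2 was measured by peroxidase-coupled spectrophotometry. Values were compared with fully active controls preincubated without inactivator.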

The species entered for data set [5] is Papio hamadryas. Kind of data set: Activity at baboon liver mitochondrial MAO-B assessed as initial rate of H2O2 production after 8 mins. The method, boiled down:
as §2

Data set [6] is filed under the species Papio hamadryas. The data set is described as follows: Activity at baboon liver mitochondrial MAO-B assessed as initial rate of H2O2 production after 10 mins assessed per mg of mitochondrial protein. The method in brief: as §1
The species entered for data set [7] is Papio hamadryas. The data set is described as follows: Activity at baboon liver mitochondrial MAO-B assessed as H2O2 production at 250 uM after 6 to 15 mins pretreated with (R)-deprenyl.
The species named for data set [8] is Papio hamadryas. The data set is described as follows: Activity at baboon liver mitochondrial MAO-B assessed as initial rate of H2O2 production after 10 mins. The method, boiled down: as §1
Data set [9] is filed under the species Papio hamadryas. The data set is described as follows: Ratio of Vmax to Km for baboon liver mitochondrial MAO-B assessed per mg of protein after 10 mins. The method, boiled down: as §1
For data set [10], the species on record is Papio hamadryas. Kind of data set: Ratio of Vmax to Km for baboon liver mitochondrial MAO-B assessed per mg of protein after 6 mins. The method, boiled down: as §2
The species entered for data set [11] is Papio hamadryas. Kind of data set: Activity at baboon liver mitochondrial MAO-B assessed as initial rate of H2O2 production after 6 mins assessed per mg of mitochondrial protein. The method, boiled down:
as §2

For data set [12], the species on record is Papio hamadryas. The data set is described as follows: Activity at baboon liver mitochondrial MAO-B assessed as initial rate of H2O2 production after 6 mins. The method in brief:
as §2

Data set [13] is filed under the species Papio hamadryas. Kind of data set: Activity at baboon liver mitochondrial MAO-B assessed as H2O2 production at Vmax concentration after 20 mins.
For data set [14], the system named is Mus musculus. The data set is described as follows: Neurotoxicity in C57BL/6 mouse assessed as depletion of dopamine level in striatum at 238 umol/kg, ip after 7 days by HPLC-ECD analysis relative to control. Particulars: in vivo, 168 h. It is filed as toxicity, organism-based. The method in brief: (§3)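 Saline controls run alongside. Mice killed by cervical dislocation 7 days later. Striatal dopamine measured by HPLC-ECD, means ± SEM.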

For data set [15], the species on record is Papio hamadryas. Kind of data set: Activity at baboon liver mitochondrial MAO-B assessed as initial rate of H2O2 production after 20 mins assessed per mg of mitochondrial protein. The method, boiled down: as §1
The species named for data set [16] is Papio hamadryas. The data set is described as follows: Activity at baboon liver mitochondrial MAO-B assessed as H2O2 production at 500 uM after 20 mins pretreated with MAOB inhibitor (R)-deprenyl.
For data set [17], the species on record is Papio hamadryas. The data set is described as follows: Ratio of Vmax to Km for baboon liver mitochondrial MAO-B assessed per mg of protein after 20 mins. The method in brief: as §1
For data set [18], the species on record is Papio hamadryas. The data set is described as follows: Activity at baboon liver mitochondrial MAO-B assessed as H2O2 production at 250 uM after 20 mins. The method in brief: (§4)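 Baboon liver mitochondria (0.15 mg protein/mL) incubated with substrate and chromogenic solution at 37 °C in 100 mM sodium phosphate, pH 7.4. Reactions stopped at 2.5–20 min with (R)-deprenyl on ice and centrifuged. H2O2 read by peroxidase-coupled spectrophotometric assay against an 11–88 µM calibration. Triplicate, means ± SEM.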

For data set [19], the species on record is Papio hamadryas. Kind of data set: Activity at baboon liver mitochondrial MAO-B assessed as initial rate of H2O2 production after 20 mins. The method in brief: as §1
The species named for data set [20] is Papio hamadryas. Kind of data set: Activity at baboon liver mitochondrial MAO-B assessed as initial rate of H2O2 production after 12.5 mins. The method in brief:
(§5)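 Baboon liver mitochondrial fraction (0.15 mg protein/mL; protein by Bradford) was incubated with substrate in 100 mM sodium phosphate, pH 7.4, at 37 °C for 12.5 min. (R)-Deprenyl (5 mM stock) was added and the samples were placed on ice, then centrifuged. H2O2 was read by peroxidase-coupled spectrophotometry against an 11–88 µM calibration. Initial rates were taken at eight substrate levels, in duplicate. Km and Vmax came from a Michaelis–Menten fit, with rates as nmol H2O2/min-mg protein.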

Data set [21] has as its system Mus musculus. Kind of data set: Neurotoxicity in C57BL/6 mouse assessed as depletion of dopamine level in striatum at 167 umol/kg, ip after 7 days by HPLC-ECD analysis relative to control. It is filed as toxicity, organism-based. Particulars: in vivo, 168 h. The method, boiled down:
as §3

The species entered for data set [22] is Papio hamadryas. Kind of data set: Activity at baboon liver mitochondrial MAO-B assessed as initial rate of H2O2 production after 12.5 mins assessed per mg of mitochondrial protein. The method in brief:
as §5

For data set [23], the species on record is Papio hamadryas. Kind of data set: Ratio of Vmax to Km for baboon liver mitochondrial MAO-B assessed per mg of protein after 12.5 mins. The method in brief:
as §5

The species entered for data set [24] is Papio hamadryas. The data set is described as follows: Activity at baboon liver mitochondrial MAO-B assessed as H2O2 production at 250 uM after 15 mins pretreated with MAOB inhibitor (R)-deprenyl.
The species entered for data set [25] is Papio hamadryas. The data set is described as follows: Activity at baboon liver mitochondrial MAO-B assessed as H2O2 production at Vmax concentration after 15 mins.
For data set [26], the species on record is Papio hamadryas. Kind of data set: Activity at baboon liver mitochondrial MAO-B assessed as initial rate of H2O2 production after 15 mins. The method, boiled down: as §1
For data set [27], the species on record is Papio hamadryas. The data set is described as follows: Ratio of Vmax to Km for baboon liver mitochondrial MAO-B assessed per mg of protein after 15 mins. The method in brief:
as §1

The species named for data set [28] is Papio hamadryas. Kind of data set: Activity at baboon liver mitochondrial MAO-B assessed as H2O2 production at 500 uM after 20 mins. The method, boiled down: as §4
The species entered for data set [29] is Papio hamadryas. The data set is described as follows: Activity at baboon liver mitochondrial MAO-B assessed as H2O2 production at 250 uM after 15 mins. The method in brief: as §4

With `CN1CCC(c2ccccc2)CC1`, the Vmax entry in the data set listed under Papio hamadryas [1] is “inactive”.
Take `NCc1ccccc1`: in the data set listed under Papio hamadryas [2], the Vmax is 42.4 nmol/min/mg. The Vmax/Km in the data set filed under Papio hamadryas [3] is 0.17 min⁻¹. Moreover, the Activity in the data set filed under Papio hamadryas [4] was determined as 5%. Moreover, in the data set listed under Papio hamadryas [5], the Km is 249 µM.
In the case of `CN1CC=C(c2cccn2C)CC1`, in the data set filed under Papio hamadryas [6], the Vmax stood at 22.2 nmol/min. The Activity in the data set filed under Papio hamadryas [7] came to 5%. The Km in the data set listed under Papio hamadryas [8] worked out at 43.4 µM. Also, the Vmax/Km in the data set listed under Papio hamadryas [9] came out at 0.51 min⁻¹.
On to `NCCC(=O)c1ccccc1N`, for which, in the data set filed under Papio hamadryas [10], the Vmax/Km was 0.85 min⁻¹. Further, the Activity in the data set filed under Papio hamadryas [4] stood at 5%. For the same molecule, the maximal velocity (Vmax) in the data set filed under Papio hamadryas [11] is 50 nmol/min/mg. The Michaelis constant (Km) in the data set listed under Papio hamadryas [12] was 58.9 µM.
Regarding `CN1CCC(c2ccccc2)C1.O=C(O)C(=O)O` (racemic), the Activity came out at 6% in the data set filed under Papio hamadryas [13], 99% with Mus musculus [14] and 1.92 µM in the data set filed under Papio hamadryas [16]. In addition, the Vmax in the data set filed under Papio hamadryas [15] was found to be 8.37 nmol/min. Moreover, the Vmax/Km in the data set filed under Papio hamadryas [17] was 0.04 min⁻¹. Besides, the outcome in the data set filed under Papio hamadryas [18] was Active. Besides, the Km in the data set filed under Papio hamadryas [19] was determined as 234 µM.
`CN1CC=C(c2ccccc2)CC1.Cl`: in the data set filed under Papio hamadryas [20], the Michaelis constant (Km) was found to be 81.8 µM. For the same molecule, the Activity in the data set with Mus musculus [21] is 27%; in the data set filed under Papio hamadryas [4] it was 5%. In the data set listed under Papio hamadryas [22], the Vmax was found to be 11.7 nmol/min. For the same molecule, the Vmax/Km in the data set listed under Papio hamadryas [23] worked out at 0.14 min⁻¹.
In the case of `CN1CC2CC2(c2ccccc2)C1.O=C(O)C(=O)O` (racemic), the Activity in the data set on Mus musculus [14] amounted to 111%; in the data set filed under Papio hamadryas [24], 1.79 µM; in the data set listed under Papio hamadryas [25] it was 6%; in the data set filed under Papio hamadryas [29], 27.3 µM. For the same molecule, in the data set filed under Papio hamadryas [1], the Vmax came out at 16.9 nmol/min. Moreover, the Km in the data set filed under Papio hamadryas [26] was determined as 148 µM. Further, in the data set listed under Papio hamadryas [27], the Vmax/Km is 0.11 min⁻¹. The result in the data set listed under Papio hamadryas [28] and in the data set filed under Papio hamadryas [18] was Active.
Turning to `CN1CC=C(c2ccccc2)C1`, in the data set filed under Papio hamadryas [6], the Vmax was 27.9 nmol/min. For the same molecule, in the data set filed under Papio hamadryas [8], the Km is 100 µM. Also, the Vmax/Km in the data set filed under Papio hamadryas [9] came to 0.28 min⁻¹.
